Source: ChEMBL document CHEMBL4196108, “5-Aroylindoles Act as Selective Histone Deacetylase 6 Inhibitors Ameliorating Alzheimer's Disease Phenotypes” (J Med Chem, 2018)
Calls of active or inactive are those of the source.

What was measured:
[1] = molecular target: T1, Protein deacetylase HDAC6 (Homo sapiens) (UniProt Q9UBN7); experiment: Inhibition of HDAC6 in human SH-SY5Y cells transfected with pCAX FLAG APP and pRK5-EGFP-Tau P301L plasmids assessed as increase in coimmunoprecipitation of ubiquitin with phosphorylated tau at Ser396 residue at 1 uM after 24 hrs; format: cell-based
T1 sequence (whole entry): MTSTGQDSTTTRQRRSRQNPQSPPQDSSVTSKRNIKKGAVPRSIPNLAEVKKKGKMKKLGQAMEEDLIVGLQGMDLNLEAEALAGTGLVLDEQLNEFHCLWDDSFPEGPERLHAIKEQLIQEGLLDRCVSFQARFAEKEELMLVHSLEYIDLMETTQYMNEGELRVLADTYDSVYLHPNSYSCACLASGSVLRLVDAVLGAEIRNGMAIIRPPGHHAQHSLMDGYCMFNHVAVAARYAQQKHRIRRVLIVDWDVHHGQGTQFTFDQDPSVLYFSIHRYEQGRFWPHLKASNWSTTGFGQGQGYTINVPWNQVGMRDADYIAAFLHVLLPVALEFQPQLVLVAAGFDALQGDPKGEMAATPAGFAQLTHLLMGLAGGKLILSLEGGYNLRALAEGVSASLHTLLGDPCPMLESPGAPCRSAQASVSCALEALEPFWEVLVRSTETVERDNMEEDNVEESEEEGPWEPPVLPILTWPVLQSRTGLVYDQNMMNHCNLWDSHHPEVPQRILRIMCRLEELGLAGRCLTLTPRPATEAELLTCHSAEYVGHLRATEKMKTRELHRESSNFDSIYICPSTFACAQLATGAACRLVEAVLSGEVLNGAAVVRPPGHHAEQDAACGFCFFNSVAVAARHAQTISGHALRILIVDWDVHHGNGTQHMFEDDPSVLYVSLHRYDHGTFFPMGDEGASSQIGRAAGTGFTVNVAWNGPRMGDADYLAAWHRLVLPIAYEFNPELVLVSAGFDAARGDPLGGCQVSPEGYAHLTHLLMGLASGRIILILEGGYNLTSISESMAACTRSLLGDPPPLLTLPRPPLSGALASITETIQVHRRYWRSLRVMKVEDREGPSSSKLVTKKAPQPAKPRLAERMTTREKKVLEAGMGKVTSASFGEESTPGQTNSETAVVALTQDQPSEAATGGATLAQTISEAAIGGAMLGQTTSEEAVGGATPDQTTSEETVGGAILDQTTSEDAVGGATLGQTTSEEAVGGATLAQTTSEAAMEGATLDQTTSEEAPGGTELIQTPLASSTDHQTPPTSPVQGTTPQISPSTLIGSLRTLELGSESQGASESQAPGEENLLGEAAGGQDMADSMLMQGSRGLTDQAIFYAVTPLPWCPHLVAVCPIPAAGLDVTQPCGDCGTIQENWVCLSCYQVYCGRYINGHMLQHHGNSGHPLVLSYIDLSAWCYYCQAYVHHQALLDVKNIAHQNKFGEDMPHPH
Method in brief: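 In APP695/Tau P301L-cotransfected SH-SY5Y cells treated 24 h at 1 µM, lysates (30 µg) were immunoprecipitated with anti-ubiquitin antibody and protein A/G beads overnight at 4 °C, then immunoblotted for phospho-tau Ser396 after 8% SDS-PAGE.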

SH-SY5Y = experiment: Inhibition of APP levels in human SH-SY5Y cells transfected with pCAX FLAG APP and pRK5-EGFP-Tau P301L plasmids at 1 uM after 24 hrs by Western blot analysis; format: functional, cell-based
Method in brief: (§1)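 SH-SY5Y or Neuro-2a cells cotransfected 24 h with pCAX APP695 and pRK5-EGFP-Tau P301L, then treated 24 h at 1 µM. 20 µg lysate protein immunoblotted for APP and phospho-tau Ser396/Ser404. Mean ± STD of three independent experiments; Student's t-test.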

[2] = molecular target: T1, Protein deacetylase HDAC6 (Homo sapiens); experiment: Inhibition of HDAC6 in human SH-SY5Y cells transfected with pCAX FLAG APP and pRK5-EGFP-Tau P301L plasmids assessed as inhibition of Tau P301L mutant phosphorylation at Ser404 residue at 1 uM after 24 hrs by Western blot analysis; format: cell-based; method in brief: as §1
Rattus norvegicus = experiment: In vivo inhibition of HDAC6 in Wistar rat brain hippocampal CA1 region assessed as downregulation of scopolamine-mediated increase in Tau phosphorylation at Ser396/Ser404 residues by immunohistochemical analysis; format: functional, organism-based
Method in brief: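 Male Wistar rats, 7 weeks old, dosed orally at 25 mg/kg in 1% carboxymethyl cellulose/0.5% Tween 80 once daily. Scopolamine 1 mg/kg i.p. 90 min before test trial (controls excluded). Morris water maze (hidden platform escape latency), elevated plus maze (started at open-arm end, time to closed arm), then CA1 phospho-tau Ser396/Ser404 immunohistochemistry.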

Measured: inhibition

COc1ccc(C(=O)c2ccc3c(ccn3Cc3ccc(C(=O)NO)cc3)c2)cc1
active: all assays above
